pIC50: −log10 of the molar value.

Series [1] deals with T1, C-X-C chemokine receptor type 2 (Homo sapiens, UniProt P25025).
T1 sequence (P25025 whole entry): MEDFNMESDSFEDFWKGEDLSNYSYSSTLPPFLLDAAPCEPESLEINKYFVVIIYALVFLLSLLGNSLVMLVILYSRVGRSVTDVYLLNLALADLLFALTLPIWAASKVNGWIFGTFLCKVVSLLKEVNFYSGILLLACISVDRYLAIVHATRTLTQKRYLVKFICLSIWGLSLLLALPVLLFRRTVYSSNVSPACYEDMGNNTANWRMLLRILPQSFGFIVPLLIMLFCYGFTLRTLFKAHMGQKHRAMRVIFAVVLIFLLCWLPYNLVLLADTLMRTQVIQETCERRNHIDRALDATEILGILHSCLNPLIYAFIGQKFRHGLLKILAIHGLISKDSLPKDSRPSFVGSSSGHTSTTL
The series can be described thus: Displacement of [125I]IL8 from human recombinant CXCR2 expressed in HEK293 membranes by SPA. Put shortly: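 Human recombinant CXCR2 in HEK293 cell membranes, screened by scintillation proximity assay at the HTS stage. SPA actives were then validated in a conventional filter-wash [125I]IL8 binding assay on hrCXCR2.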
In general terms: Loss of bound radioactivity is the signal in a displacement assay; it reports binding, not function.

The target in series [2] is T2, C-X-C chemokine receptor type 2 (Homo sapiens) (UniProt P25025).
T2 sequence (whole entry): T1 sequence (P25025 whole entry)
The series can be described thus: Inhibition of CXCR2 at 10 uM.

Series [3] can be described thus: Clearance in human liver microsome. The class given is ADME. The note with it: liver microsomes. In general terms: Microsomes from liver hold many membrane-bound enzymes, among them those of drug oxidation.
A short description of series [4]: Clearance in iv dosed rat. It is filed as ADME, organism-based. The note with it: in vivo.
A short description of series [5]: Volume of distribution in iv dosed rat. It is filed as ADME, organism-based. The note with it: in vivo, read-out: Vdss.
Series [6] can be described thus: Half life in iv dosed rat. It is filed as ADME, organism-based. To be noted: in vivo.
In series [7] the target is T3, Interleukin-8 receptors, CXCR1/CXCR2 (Homo sapiens, UniProt P25025+P25024).
T3 sequence (P25025 whole entry): T1 sequence (P25025 whole entry)
T3 sequence (P25024 whole entry): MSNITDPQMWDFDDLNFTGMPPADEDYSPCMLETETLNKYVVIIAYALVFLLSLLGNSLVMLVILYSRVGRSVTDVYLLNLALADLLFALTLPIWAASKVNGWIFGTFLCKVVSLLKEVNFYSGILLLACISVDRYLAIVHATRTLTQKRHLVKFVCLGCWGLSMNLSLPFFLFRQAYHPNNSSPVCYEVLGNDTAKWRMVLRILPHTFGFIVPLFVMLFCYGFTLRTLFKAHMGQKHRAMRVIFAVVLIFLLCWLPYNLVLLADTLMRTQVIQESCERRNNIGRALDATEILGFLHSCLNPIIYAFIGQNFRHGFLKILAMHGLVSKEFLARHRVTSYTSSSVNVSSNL
Briefly: Inhibition of GROalpha-stimulated intracellular calcium mobilisation in human neutrophils by FLIPR. It is filed as functional, cell-based. (Calcium assays in cells follow changes in intracellular calcium, usually with a dye or a luminescent sensor.)

Series [8] in a line: Distribution coefficient of the compound, log D. The note with it: octanol/water. The class given is physicochemical.
Series [9] is described as follows: Oral bioavailability in rat. The class given is ADME, organism-based. To be noted: in vivo.
Series [10] is described as follows: Protein binding in plasma. The class given is ADME, cell-free. The note with it: human, read-out: PPB (converted).

Turning to `CC[C@H](CO)Nc1nc(SCc2cccc(Oc3ccccc3)c2)nc2nc(N)sc12`, the pIC50 in series [1] was 6.46.
Still for that read-out and setting: with `Nc1nc2nc(SCc3ccccc3)nc(N)c2s1` the figure was 5.00.
`COC(=O)CSc1nc(SCc2ccccc2)nc2nc(N)sc12`: the inhibition in series [2] was less than 50%.
For the molecule `CC(C)(CO)Nc1nc(SCc2cccc(Oc3ccccc3)c2)nc2nc(N)sc12`, in [1], the pIC50 was 7.30.
Turning to `CC[C@H](CO)Nc1nc(SCc2ccccc2)nc2nc(N)sc12`, the pIC50 in [1] was 6.92. Besides, the microsomal CLint in series [3] was 6 µL/min/mg. Moreover, the clearance in series [4] was determined as 40 mL/min/kg. Moreover, the Vd in series [5] amounted to 2.2 L/kg. In series [6], this molecule had a half-life of 1 h.
Take `Nc1nc2nc(SCc3cccc(Oc4ccccc4)c3)[nH]c(=O)c2s1`: in series [1], the pIC50 is 6.32.
`Nc1nc2nc(SCc3ccccc3)[nH]c(=O)c2s1`: in series [1], the pIC50 was 5.89. The molecule also gave a microsomal CLint in [3] of less than 3 µL/min/mg.
`CCCCCSc1nc(O)c2sc(Br)nc2n1` gave an inhibition in [2] of less than 50%.
Same read-out and setting: the value for `CCCCCSc1nc(O)c2sc(NC)nc2n1` was less than 50%.
Regarding `CCCCCSc1nc(O)c2sc(N)nc2n1`, the pIC50 in series [1] was 5.00. Further, the IC50 in series [7] was determined as 2 µM. The molecule further displayed an intrinsic metabolic clearance (microsomal CLint) in series [3] of 18 µL/min/mg. This molecule also yielded a logD in [8] of 2.9.
`CSc1nc(O)c2sc(N)nc2n1` showed an inhibition in [2] of less than 50%.
The same measure, in the same setting: the value for `Nc1nc2nc(SCc3ccccc3)nc(SCCO)c2s1` was less than 50%.
The same measure, in the same setting: the value for `Nc1nc2nc(SCc3ccccc3)nc(SCC(=O)O)c2s1` was less than 50%; that for `CCCCCSc1nc(Cl)c2sc(N)nc2n1` was less than 50%.
Turning to `CC[C@@H](CO)Nc1nc(SCc2ccccc2)nc2nc(N)sc12`, in [1], the pIC50 was 5.41.
Take `CCCCCSc1nc(NCCCO)c2sc(N)nc2n1`: in series [2], the inhibition is less than 50%.
In turn, `CCCCCSc1nc(N(CC)CC)c2sc(N)nc2n1` had an inhibition in [2] of less than 50%.
Same read-out and setting: the value for `Nc1nc2nc(SCc3cccc(F)c3F)nc(Cl)c2s1` was less than 50%.
Take `Nc1nc2nc(SCc3cccc(F)c3F)[nH]c(=O)c2s1`: the pIC50 in series [1] is 6.57. The same molecule showed a microsomal CLint in series [3] of 2 µL/min/mg. For the same molecule, in series [4], the clearance was determined as 9.5 mL/min/kg. Besides, the Vd in [5] amounted to 0.9 L/kg. The half-life in series [6] is 3.5 h.
In the case of `CC(C)(CO)Nc1nc(SCc2cccc(F)c2F)nc2nc(N)sc12`, the pIC50 in series [1] was 7.85. In addition, the IC50 in series [7] came to 0.04 µM. The molecule also came in with a microsomal CLint in [3] of 31 µL/min/mg. Besides, the logD in series [8] was determined as 3.4. In [4], this molecule yielded a clearance of 25 mL/min/kg. For the same molecule, the Vd in series [5] stood at 1.9 L/kg. In series [6], this molecule showed a half-life of 1.2 h. Also, the bioavailability in [9] worked out at 15%. Moreover, the fraction unbound in [10] is 0.016.
`CCCCCSc1nc(NC2CCCC2)c2sc(N)nc2n1` returned an inhibition in [2] of less than 50%.
For the molecule `CCCCCSc1nc2ncsc2c(=O)[nH]1`, in [1], the pIC50 was 5.00.
In the case of `Nc1nc2nc(SCc3cccc(Oc4ccccc4)c3)nc(Cl)c2s1`, in series [2], the inhibition was less than 50%.
In turn, `Nc1nc2nc(SCc3ccccc3)nc(Cl)c2s1` yielded an inhibition in series [2] of less than 50%.
As to `CC[C@@H](CO)Nc1nc(SCc2cccc(Oc3ccccc3)c2)nc2nc(N)sc12`, the pIC50 in series [1] is 5.85.
In the case of `CCCCCSc1nc(NCCO)c2sc(N)nc2n1`, the pIC50 in [1] is 5.15.
On to `CCSc1nc(O)c2sc(N)nc2n1`, for which the inhibition in [2] was less than 50%.
As to `CCCCCSc1nc(O)c2sc(NC(C)=O)nc2n1`, in [2], the inhibition was less than 50%.
`CC[C@H](CO)Nc1nc(SCc2cccc(F)c2F)nc2nc(N)sc12`: in series [1], the pIC50 was 8.02.

One may read the pIC50 as the negative decadic logarithm of the IC50, by convention in mol/L. The term inhibition denotes how much of the control response was suppressed. High values mean a response far below the control, low ones a response near the control. In general, microsomal CLint refers to the capacity of the preparation to metabolise the compound, expressed as a volume cleared per time. Usually clearance stands for a measure of how efficiently the substance is removed, as volume per time. For orientation: half-life means how long it takes for the measured level to halve. As usually defined, the IC50 is the point on the concentration scale where inhibition reaches its midpoint. The logD is the decadic logarithm of the distribution of all forms, ionised or not, between an organic phase and buffer at a given pH. The low end stands for lower lipophilicity, the high end for higher lipophilicity. What is called bioavailability is the share of a dose that reaches the circulation, judged against a reference dose that is usually intravenous. High values mean much systemic uptake, low ones little systemic uptake.

The values are drawn from ChEMBL document CHEMBL1149469, “Hit-to-Lead studies: the discovery of potent, orally bioavailable thiazolopyrimidine CXCR2 receptor antagonists” (Bioorg Med Chem Lett, 2006).
